Measured values: ChEMBL document CHEMBL3351368, “Biphenyl-4-carboxylic acid [2-(1H-indol-3-yl)-ethyl]-methylamide (CA224), a nonplanar analogue of fascaplysin, inhibits Cdk4 and tubulin polymerization: evaluation of in vitro and in vivo anticancer activity” (J Med Chem, 2014)
In brackets after ≈: the same amount, converted by molar mass. Activity calls are given as the source filed them.

Columns and labels:
[1] = Oral bioavailability in BALB/c mouse at 10 mg/kg; format: ADME, organism-based; details: in vivo
Outline: (§1)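 BALB/c mice given a single dose of 1.0 mg/kg IV or 10 mg/kg orally; plasma concentration followed over time and pharmacokinetic parameters derived from the time-concentration profile.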

NCI-H358 [2] = test: Cell cycle arrest in human NCI-H358 cells assessed as accumulation of cells at G0/G1 phase at IC50 concentration after 18 hrs by flow cytometry in presence of […] uM hydroxyurea for 18 hrs (reference value: 50%); format: functional
A549 = test: Induction of apoptosis in p53+, pRb+ human A549 cells assessed as fragmented nuclei/distrupted cell membrane after 24 hrs by DAPI staining-based flow cytometry; format: functional
MiaPaCa [3] = test: Effect on phosphorylation of Cdk1 at Tyr15 in p53His273 mutant, pRb+ human MiaPaCa cells at IC50 concentration after 48 hrs by Western blot analysis; format: functional
NCI-H1299 [4] = test: Induction of apoptosis in p53 null, pRb+ human NCI-H1299 cells assessed as fragmented nuclei/distrupted cell membrane at 1 to 10 uM by DAPI staining-based flow cytometry; details: TDE = time-dependent effect
Tubulin (Homo sapiens) = Tubulin (Homo sapiens) (UniProt P68371+Q9H4B7+P0DPH7+P68366+Q13509+Q71U36+P04350+Q3ZCM7+P07437+P68363+Q9BQE3+Q6PEY2+Q13885+Q9BVA1+Q9BUF5); test: Inhibition of tubulin (unknown origin) polymerization assessed as decrease in Vmax measured at 5 uM by spectrophotometry; format: protein-complex assay
Outline: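 Purified tubulin polymerisation followed as absorbance increase over about 4000 s. Vmax (mOD/min) is taken as the read-out, with final polymer mass also noted. Compound is tested at 2.5, 5, 10 and 25 µM alongside untreated control, paclitaxel 10 µM (enhancer) and nocodazole 10 µM (inhibitor). Curves are the average of three independent experiments.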

[5] = Cell cycle arrest in mouse BNL-SVA.8 cells assessed as accumulation of cells at subG1 phase at IC50 concentration after 48 hrs by flow cytometry (reference value: 0%); format: functional
Outline: (§2)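 Normal (BNL CL2) and SV40 large T-antigen transformed (BNL SV A.8) mouse embryonic hepatic cells were treated at IC50 or IC70 concentration for 48 h. Analysis was by FACS, with apoptosis taken as % cells in the sub-G1 peak. Untreated cells served as control.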

[6] = Terminal half life in BALB/c mouse at 1 mg/kg, iv; format: ADME, organism-based; parameters: dose 1 mg/kg, route intravenous; details: in vivo, read-out: beta t1/2 (converted); outline: as §1
NCI-H358 [7] = test: Cell cycle arrest in human NCI-H358 cells assessed as accumulation of cells at S phase at IC50 concentration after 12 hrs by flow cytometry in presence of nocodazole for 18 hrs (reference value: 10%); format: functional
[8] = Terminal half life in BALB/c mouse at 10 mg/kg, po; format: ADME, organism-based; parameters: dose 10 mg/kg, route oral; details: in vivo, read-out: beta t1/2 (converted); outline: as §1
[9] = molecular target: Epidermal growth factor receptor (Homo sapiens) (UniProt P00533); test: Inhibition of human EGFR assessed as enzyme activity at 10 uM
Epidermal growth factor receptor (Homo sapiens), sequence (P00533 whole entry): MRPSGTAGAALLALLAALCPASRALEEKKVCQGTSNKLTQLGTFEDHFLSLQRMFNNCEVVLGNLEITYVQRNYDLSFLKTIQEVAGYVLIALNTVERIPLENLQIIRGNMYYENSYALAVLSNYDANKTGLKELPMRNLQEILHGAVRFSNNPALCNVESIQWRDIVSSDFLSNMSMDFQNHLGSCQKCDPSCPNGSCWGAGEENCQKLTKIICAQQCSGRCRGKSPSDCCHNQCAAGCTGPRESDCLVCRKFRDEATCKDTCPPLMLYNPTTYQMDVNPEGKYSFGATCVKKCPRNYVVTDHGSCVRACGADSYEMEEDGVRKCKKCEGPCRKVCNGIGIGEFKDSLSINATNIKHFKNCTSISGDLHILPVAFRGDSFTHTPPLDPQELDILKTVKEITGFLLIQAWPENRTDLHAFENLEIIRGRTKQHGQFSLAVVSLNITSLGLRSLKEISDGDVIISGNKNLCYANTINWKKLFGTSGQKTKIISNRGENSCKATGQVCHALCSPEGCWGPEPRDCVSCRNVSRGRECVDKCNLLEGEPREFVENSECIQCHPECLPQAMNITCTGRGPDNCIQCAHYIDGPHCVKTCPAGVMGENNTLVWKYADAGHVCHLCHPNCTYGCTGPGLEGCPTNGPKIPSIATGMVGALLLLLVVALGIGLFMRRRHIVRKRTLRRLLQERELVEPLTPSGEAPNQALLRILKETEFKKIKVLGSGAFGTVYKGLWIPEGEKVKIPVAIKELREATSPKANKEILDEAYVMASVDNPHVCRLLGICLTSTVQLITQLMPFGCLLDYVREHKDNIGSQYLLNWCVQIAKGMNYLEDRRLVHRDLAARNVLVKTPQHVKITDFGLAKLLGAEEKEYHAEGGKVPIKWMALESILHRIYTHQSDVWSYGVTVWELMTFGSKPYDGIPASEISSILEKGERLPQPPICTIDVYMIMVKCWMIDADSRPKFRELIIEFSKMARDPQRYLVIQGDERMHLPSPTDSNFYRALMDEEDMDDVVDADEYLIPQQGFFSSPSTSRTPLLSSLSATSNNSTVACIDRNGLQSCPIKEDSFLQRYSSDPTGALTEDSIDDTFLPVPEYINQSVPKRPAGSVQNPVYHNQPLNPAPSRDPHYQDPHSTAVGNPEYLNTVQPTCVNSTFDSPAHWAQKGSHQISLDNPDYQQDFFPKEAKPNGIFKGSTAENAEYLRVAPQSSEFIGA

[10] = Cell cycle arrest in mouse BNL-CL2 cells assessed as accumulation of cells at S phase at IC50 concentration after 48 hrs by flow cytometry (reference value: 15%); format: functional; outline: as §2
NCI-H358 [11] = test: Cell cycle arrest in human NCI-H358 cells assessed as accumulation of cells at S phase at IC50 concentration after 18 hrs by flow cytometry in presence of […] uM hydroxyurea for 18 hrs (reference value: 12%); format: functional
CYP2C9 = CYP2C9 (Homo sapiens, UniProt P11712); test: Inhibition of human recombinant CYP2C9 at 10 uM; format: ADME
CYP2C9, sequence (P11712 whole entry): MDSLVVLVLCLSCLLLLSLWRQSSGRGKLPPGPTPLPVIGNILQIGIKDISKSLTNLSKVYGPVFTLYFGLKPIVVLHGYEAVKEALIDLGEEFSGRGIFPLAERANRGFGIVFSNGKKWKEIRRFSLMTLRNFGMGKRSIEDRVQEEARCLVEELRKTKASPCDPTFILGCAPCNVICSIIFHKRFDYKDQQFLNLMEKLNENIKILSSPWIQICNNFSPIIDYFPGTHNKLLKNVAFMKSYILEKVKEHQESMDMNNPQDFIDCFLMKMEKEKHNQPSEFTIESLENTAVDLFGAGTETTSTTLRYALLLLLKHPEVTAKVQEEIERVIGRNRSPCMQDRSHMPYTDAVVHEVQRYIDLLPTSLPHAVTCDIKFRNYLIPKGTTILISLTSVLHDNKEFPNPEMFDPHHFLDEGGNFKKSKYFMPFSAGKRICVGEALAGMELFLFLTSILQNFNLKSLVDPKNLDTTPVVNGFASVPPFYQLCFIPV

NCI-H358 [12] = test: Cell cycle arrest in human NCI-H358 cells assessed as accumulation of cells at G0/G1 phase at IC50 concentration after 12 hrs by flow cytometry in presence of nocodazole for 18 hrs (reference value: 40%); format: functional
[13] = AUC (0 to infinity) in BALB/c mouse at 1 mg/kg, iv; format: ADME, organism-based; parameters: time infinity, dose 1 mg/kg, route intravenous; details: plasma; outline: as §1
NCI-H1299 [14] = test: Cell cycle arrest in human NCI-H1299 cells assessed as accumulation of cells at G0/G1 phase at IC50 concentration after 24 hrs by flow cytometry (reference value: 56%); format: functional
[15] = Volume of distribution at steady state in BALB/c mouse at 1 mg/kg, iv; format: ADME, organism-based; parameters: dose 1 mg/kg, route intravenous; details: in vivo, read-out: Vdss; outline: as §1
[16] = Cell cycle arrest in mouse BNL-SVA.8 cells assessed as accumulation of cells at subG1 phase at IC70 concentration after 48 hrs by flow cytometry; format: functional; outline: as §2
NCI-H1299 [17] = test: Cell cycle arrest in human NCI-H1299 cells assessed as accumulation of cells at G2/M phase at IC50 concentration after 24 hrs by flow cytometry (reference value: 18%); format: functional
[18] = AUC (0 to t) in BALB/c mouse at 1 mg/kg, iv; format: ADME, organism-based; parameters: dose 1 mg/kg, route intravenous; details: plasma; outline: as §1
Mus musculus = test: Toxicity in human NCI-H460 cells xenografted in SCID mouse at 100 mg/kg, ip relative to untreated control; format: organism-based; parameters: dose 100 mg/kg, route intraperitoneal; details: in vivo
Outline: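 SCID female mice, 15-24 g, 6-8 weeks old, received 5.3 × 10^6 NCI-H460 cells subcutaneously on the dorsal side. Randomized at 4-6 mm tumors (about 6 days) into groups of 6 or 7, then dosed intraperitoneally for 9 consecutive days. Body weight recorded daily as percent of the start-of-treatment weight; >10% drop counted significant, >20% highly significant.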

[19] = molecular target: Cyclin-dependent kinase 1/cyclin B1 (Homo sapiens, UniProt P06493); test: Binding affinity to human CDK1/cyclinB1; format: protein-complex assay
Cyclin-dependent kinase 1/cyclin B1, sequence (P06493 whole entry): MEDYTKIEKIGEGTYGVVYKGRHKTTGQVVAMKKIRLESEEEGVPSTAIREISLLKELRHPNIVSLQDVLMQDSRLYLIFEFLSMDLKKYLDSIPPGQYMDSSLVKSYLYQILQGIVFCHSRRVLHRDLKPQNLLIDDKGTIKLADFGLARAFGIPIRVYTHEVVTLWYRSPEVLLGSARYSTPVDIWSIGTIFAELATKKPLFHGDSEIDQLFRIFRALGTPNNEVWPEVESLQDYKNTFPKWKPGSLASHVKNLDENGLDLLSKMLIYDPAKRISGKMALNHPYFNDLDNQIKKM
Cyclin-dependent kinase 1/cyclin B1, sequence (P14635 whole entry, further chain): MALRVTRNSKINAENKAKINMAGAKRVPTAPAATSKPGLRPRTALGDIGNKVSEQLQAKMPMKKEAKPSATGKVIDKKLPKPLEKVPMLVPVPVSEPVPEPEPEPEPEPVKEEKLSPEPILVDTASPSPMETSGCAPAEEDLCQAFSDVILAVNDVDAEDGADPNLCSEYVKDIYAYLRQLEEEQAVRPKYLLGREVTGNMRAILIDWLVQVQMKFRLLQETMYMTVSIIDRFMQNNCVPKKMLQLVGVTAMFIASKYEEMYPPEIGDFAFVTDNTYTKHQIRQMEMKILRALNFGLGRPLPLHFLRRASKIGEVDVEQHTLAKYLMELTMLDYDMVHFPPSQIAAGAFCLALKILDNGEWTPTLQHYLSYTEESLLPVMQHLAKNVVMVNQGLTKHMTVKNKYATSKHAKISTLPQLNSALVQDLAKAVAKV

[20] = Solubility in water; format: physicochemical
[21] = Cell cycle arrest in mouse BNL-CL2 cells assessed as accumulation of cells at G0/G1 phase at IC50 concentration after 48 hrs by flow cytometry (reference value: 57%); format: functional; outline: as §2
[22] = AUC (0 to infinity) in BALB/c mouse at 10 mg/kg, po; format: ADME, organism-based; parameters: time infinity, dose 10 mg/kg, route oral; details: plasma; outline: as §1
MiaPaCa [23] = test: Induction in cyclin B1 level in p53His273 mutant, pRb+ human MiaPaCa cells at IC50 concentration after 48 hrs by Western blot analysis; format: functional
[24] = Cmax in BALB/c mouse at 10 mg/kg, po; format: ADME, organism-based; parameters: dose 10 mg/kg, route oral; details: in vivo; outline: as §1
[25] = molecular target: Cyclin-dependent kinase 7/ cyclin H (Homo sapiens) (UniProt P51946+P50613); test: Inhibition of human CDK7/cyclinH assessed as enzyme activity at 10 uM; format: protein-complex assay
NCI-H358 [26] = test: Growth inhibition of p53 null, pRb null human NCI-H358 cells after 48 hrs by MTT assay; format: functional, cell-based; details: NCI-H358, 48 h
Outline: (§3)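 MTT cell proliferation assay. IC50 (µM) was defined as the concentration giving 50% inhibition of cell growth.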

NCI-H1299 [27] = test: Growth inhibition of p53 null, pRb+ human NCI-H1299 cells after 48 hrs by MTT assay; format: functional, cell-based; details: NCI-H1299, 48 h; outline: as §3
NCI-H358 [28] = test: Induction of apoptosis in p53 null, […] human NCI-H358 cells assessed as fragmented nuclei/distrupted cell membrane after 24 hrs by DAPI staining-based flow cytometry

**Q.** Which bioavailability [1] does the source give for `CN(CCc1c[nH]c2ccccc12)C(=O)c1ccc(-c2ccccc2)cc1` here?
**A.** 9.6%

**Q.** What about the Activity (NCI-H358 [2]) of the same compound?
**A.** 16%

**Q.** What about the Activity (A549) of the same compound?
**A.** Dose-dependent effect

**Q.** And the Activity (MiaPaCa [3])?
**A.** inactive

**Q.** And the Activity (NCI-H1299 [4])?
**A.** tde

**Q.** What about the Activity (milli optical density/minute) (Tubulin (Homo sapiens)) of the same compound?
**A.** 2.1

**Q.** What about the Activity [5] of the same compound?
**A.** 31%

**Q.** What about the half-life [6] of the same compound?
**A.** 19.8 min

**Q.** And the Activity (NCI-H358 [7])?
**A.** 10%

**Q.** And the half-life [8]?
**A.** 69.6 min

**Q.** And the inhibition [9]?
**A.** inactive

**Q.** And the Activity [10]?
**A.** 9%

**Q.** And the Activity (NCI-H358 [11])?
**A.** 10%

**Q.** What about the inhibition at 10 µM (CYP2C9) of the same compound?
**A.** 51%

**Q.** And the Activity (NCI-H358 [12])?
**A.** 7%

**Q.** And the AUC(0-inf) [13]?
**A.** 189 ng·h/mL

**Q.** And the Activity (NCI-H1299 [14])?
**A.** 22%

**Q.** What about the Vd [15] of the same compound?
**A.** 1.76 L/kg

**Q.** And the Activity [16]?
**A.** 44%

**Q.** And the Activity (NCI-H1299 [17])?
**A.** 71%

**Q.** What about the AUC(0-t) [18] of the same compound?
**A.** 187 ng·h/mL

**Q.** What about the Activity (Mus musculus) of the same compound?
**A.** Non-toxic

**Q.** What about the IC50 [19] of the same compound?
**A.** > 500000 nM

**Q.** What about the solubility [20] of the same compound?
**A.** 80 µg/mL (≈ 226 µM)

**Q.** What about the Activity [21] of the same compound?
**A.** 34%

**Q.** And the AUC(0-inf) [22]?
**A.** 182 ng·h/mL

**Q.** And the Activity (MiaPaCa [23])?
**A.** Active

**Q.** And the Cmax [24]?
**A.** 190 ng/mL

**Q.** And the inhibition [25]?
**A.** inactive

**Q.** What about the IC50 (NCI-H358 [26]) of the same compound?
**A.** 2200 nM

**Q.** And the IC50 (NCI-H1299 [27])?
**A.** 2500 nM

**Q.** What about the Activity (NCI-H358 [28]) of the same compound?
**A.** Dose-dependent effect
